This is an account of results in ChEMBL document CHEMBL1154664, “From serendipity to rational antituberculosis drug discovery of mefloquine-isoxazole carboxylic acid esters” (J Med Chem, 2009).

Converted amounts (≈) assume the structure as drawn.

The nature of series [1]: AUC in BALB/c mouse at 400 mg/kg, po. Format: ADME, organism-based. Also noted: dose 400 mg/kg, route oral. As to conditions: plasma. In short, it runs like this:
(§1)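 Female BALB/c mice (20-22 g), groups of twelve, single oral 400 mg/kg dose as a 20 mg/mL suspension in 0.5% carboxymethyl cellulose. Retro-orbital blood at 0, 15, 30, 45, 90 and 120 min. Plasma obtained by centrifugation, then precipitated with three volumes of acetonitrile containing internal standard. Parent and metabolites quantified by LC-MS-MS using positive electrospray and selected reaction monitoring.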

Series [2] concerns Mus musculus. Put plainly: Plasma concentration in BALB/c mouse assessed as 5-((2,8-bis(trifluoromethyl)qu inolin-4-yloxy)methyl)isoxazole-3-carboxylic acid at 400 mg/kg, po after 3 hrs. Format: ADME, organism-based. Also noted: dose 400 mg/kg, route oral. As to conditions: in vivo.
The test system of series [3] is Mus musculus. Put plainly: Cmax in BALB/c mouse assessed as 2,8-bis(trifluoromethyl)quinol in-4-ol at 400 mg/kg, po. Also noted: dose 400 mg/kg, route oral. The class given is ADME, organism-based. Conditions: in vivo. In short, it runs like this:
as §1

A short description of series [4]: Selectivity index, ratio of IC50 for Vero cells to IC50 for Mycobacterium tuberculosis H37Rv by Alamar blue susceptibility assay. The class given is toxicity, cell-based. Conditions: monkey, read-out: Ratio IC50.
The subject of series [5] is Mus musculus. Put plainly: Cmax in BALB/c mouse assessed as E-Ethyl 5-[2-(4-quinolinyl)eth enyl]-3-isoxazolecarboxylate at 400 mg/kg, po. As to conditions: in vivo. Format: ADME, organism-based. Further details: dose 400 mg/kg, route oral. In outline:
as §1

In series [6] the test system is Mus musculus. Put plainly: Plasma concentration in BALB/c mouse assessed as 5-((2,8-bis(trifluoromethyl)qu inolin-4-yloxy)methyl)isoxazole-3-carboxylic acid at 400 mg/kg, po after 90 mins. Format: ADME, organism-based. Also noted: dose 400 mg/kg, route oral. As to conditions: in vivo, 1.5 h. In outline:
as §1

In series [7] the test system is Mycobacterium tuberculosis. Put plainly: Antitubercular activity against Mycobacterium tuberculosis H37Rv by low oxygen recovery assay. The class given is functional. In outline:
(§2)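 Nonreplicating M. tuberculosis H37Rv cultures; MIC determined by low oxygen recovery assay (LORA), run as previously described.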

For another series, the system named is Vero. Put plainly: Cytotoxicity against african green monkey Vero cells after 72 hrs. As to conditions: Chlorocebus sabaeus. The class given is cell-based. In outline:
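VERO green monkey kidney cells exposed to compound for 72 h.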

Series [8] in a line: Half life in BALB/c mouse at 400 mg/kg, po. Further details: dose 400 mg/kg, route oral. The class given is ADME, organism-based. As to conditions: in vivo. In short, it runs like this: as §1
A short description of series [9]: Selectivity index, ratio of IC50 for Vero cells to IC50 for Mycobacterium tuberculosis H37Rv by low oxygen recovery assay. Format: toxicity, cell-based. Conditions: monkey, read-out: Ratio IC50.
Series [10] is described as follows: Cmax in BALB/c mouse at 400 mg/kg, po. The class given is ADME, organism-based. Also noted: dose 400 mg/kg, route oral. As to conditions: in vivo. In short, it runs like this: as §1
The test system of series [11] is Mycobacterium tuberculosis. Put plainly: Antitubercular activity against Mycobacterium tuberculosis infected in macrophages assessed as reduction in colony forming unit. The class given is functional.
The test system of series [12] is Mycobacterium tuberculosis. Put plainly: Antitubercular activity against non replicating Mycobacterium tuberculosis. Format: functional. In short, it runs like this:
as §2

In series [13] the test system is Mus musculus. Put plainly: Tmax in BALB/c mouse assessed as 2,8-bis(trifluoromethyl)quinol in-4-ol at 400 mg/kg, po. The class given is ADME, organism-based. Also noted: dose 400 mg/kg, route oral. As to conditions: in vivo. In short, it runs like this:
as §1

The subject of series [14] is Mycobacterium tuberculosis. Put plainly: Antitubercular activity against replicating Mycobacterium tuberculosis. The class given is functional. In outline:
(§3)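 Replicating M. tuberculosis H37Rv cultures; MIC by microplate Alamar Blue assay (MABA) at pH 6.8, run as previously described.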

Series [15] deals with Mycobacterium tuberculosis. Put plainly: Antitubercular activity against Mycobacterium tuberculosis H37Rv at pH 6.8 by Alamar blue susceptibility assay. Format: functional. In outline: as §3
Series [16] relates to Mus musculus. Put plainly: Plasma concentration in BALB/c mouse assessed as 5-((2,8-bis(trifluoromethyl)qu inolin-4-yloxy)methyl)isoxazole-3-carboxylic acid at 400 mg/kg, po after 30 mins. Format: ADME, organism-based. Also noted: dose 400 mg/kg, route oral. As to conditions: in vivo, 0.5 h. In outline: as §1

On to `CCOC(=O)c1cc(COc2cc(C(F)(F)F)nc3c(C(F)(F)F)cccc23)on1`, for which the AUC (commonly concentration integrated over time) in [1] stood at 2.2 µM·h. The Cp in the series on Mus musculus [2] was determined as 100 ng/mL; with Mus musculus [6] it was 26 ng/mL; in the series with Mus musculus [16], 400 ng/mL. Besides, the Cmax (as a rule, the highest concentration seen after dosing) was determined as 2710 ng/mL in the series on Mus musculus [3], 30 ng/mL in the series on Mus musculus [5] and 1 µM in series [10]. Besides, the selectivity ratio in series [4] was over 144; in [9] it was over 10.5. The MIC (commonly the least concentration at which growth counts as inhibited) in series [7] amounted to 12.2 µM (≈ 5.3 µg/mL); in series [12] it was 12.2 µM (≈ 5.3 µg/mL); in series [14] it was 0.9 µM (≈ 0.391 µg/mL); in series [15] it was 0.9 µM (≈ 0.391 µg/mL). Moreover, the IC50 (in general, the concentration needed to halve the response being measured) in the series with Vero is over 128 µM. Moreover, the half-life (commonly how long it takes for the measured level to halve) in [8] was 1.6 h. In addition, the EC90 (as a rule, the concentration needed for an effect of 90%) in series [11] is 4.1 µM. The Tmax (as a rule, the time at which the peak concentration occurs) in the series with Mus musculus [13] amounted to 0.5 h.
Regarding `CCOC(=O)c1cc(C(C)(C)Oc2cc(C(F)(F)F)nc3c(C(F)(F)F)cccc23)on1`, the selectivity ratio in series [4] amounted to 0.6; in series [9], 1. Besides, the MIC was determined as 22.1 µM (≈ 10.2 µg/mL) in [7] and 6.8 µM (≈ 3.14 µg/mL) in series [15]. Half-maximal inhibition with Vero (IC50) required 23 µM.
The like results for `CCOC(=O)c1cc(CCc2cc(C(F)(F)F)nc3c(C(F)(F)F)cccc23)on1` were, in that order, over 22.5, over 10.2, 12.6 µM (≈ 5.45 µg/mL), 5.7 µM (≈ 2.46 µg/mL) and over 128 µM.
In the same order, the values of `CCOC(=O)c1cc(/C=C\c2ccnc3ccccc23)on1` are over 213, over 42.7, 3 µM (≈ 0.883 µg/mL), 0.6 µM (≈ 0.177 µg/mL) and over 128 µM.
Consider `CCOC(=O)c1cc(/C=C\c2cc(C(F)(F)F)nc3ccc(C(F)(F)F)cc23)on1`, for which the IC50 in the series with Vero is over 128 µM.
The molecule `CCOC(=O)c1cc(/C=C/c2ccnc3ccccc23)on1` showed an AUC in series [1] of 156 µM·h. In addition, the selectivity ratio is over 640 in series [4] and over 49.2 in [9]. For the same molecule, the MIC in series [7] was determined as 2.6 µM (≈ 0.765 µg/mL); in series [15], 0.2 µM (≈ 0.0589 µg/mL). In the series with Vero, this molecule displayed a concentration for half-maximal inhibition (IC50) of over 128 µM. For the same molecule, in [8], the half-life is 1.9 h. In [10], this molecule came in with a Cmax of 61.7 µM.
Turning to `CCOC(=O)c1cc(C(=O)Nc2cc(C(F)(F)F)nc3c(C(F)(F)F)cccc23)on1`, the selectivity ratio in [4] is over 4.3. The figures for the MIC in [7] and in series [15] were over 128 µM and 29.5 µM (≈ 13.2 µg/mL), respectively. In the series on Vero, this molecule displayed an IC50 of over 128 µM.
As for `CCOC(=O)c1cc(/C=C/c2cc(C(F)(F)F)nc3c(C(F)(F)F)cccc23)on1`, the selectivity ratio was over 47.5 in [4] and over 3.3 in series [9]. Further, the MIC in series [7] was 38.9 µM (≈ 16.7 µg/mL); in [15], 2.7 µM (≈ 1.16 µg/mL). Further, the IC50 with Vero is over 128 µM.
On to `CCOC(=O)c1cc(C(Oc2cc(C(F)(F)F)nc3c(C(F)(F)F)cccc23)c2ccccc2)on1` (stereo not drawn), for which the MIC in series [7] and in series [15] was over 128 µM in each case. The molecule further came in with an IC50 in the series on Vero of over 128 µM.
`O=C(O)c1cc(/C=C/c2ccnc3ccccc23)on1` returned a half-inhibitory concentration (IC50) in the series with Vero of over 128 µM.
For `CCOC(=O)c1cc(C(C)Oc2cc(C(F)(F)F)nc3c(C(F)(F)F)cccc23)on1` (stereo not drawn), the selectivity ratio in series [4] is over 30.5; in series [9], over 6.2. Moreover, the values for the MIC in [7] and in series [15] were 20.7 µM (≈ 9.28 µg/mL) and 4.2 µM (≈ 1.88 µg/mL), respectively. Besides, in the series on Vero, the IC50 is over 128 µM.
Take `CCOC(=O)c1cc(CCc2ccnc3ccccc23)on1`: the selectivity ratio in series [4] is over 47.5; in series [9], over 5.7. Moreover, the MIC amounted to 22.5 µM (≈ 6.67 µg/mL) in series [7] and 2.7 µM (≈ 0.8 µg/mL) in [15]. The same molecule had an IC50 with Vero of over 128 µM.
On to `CCOC(=O)c1cc(/C=C\c2ccnc3ccc(OC)cc23)on1`, for which the values for the selectivity ratio in series [4] and in [9] were over 80 and over 64, respectively. Besides, the MIC in series [7] amounted to 2 µM (≈ 0.649 µg/mL); in series [15] it was 1.6 µM (≈ 0.519 µg/mL). In the series with Vero, this molecule gave an IC50 of over 128 µM.
In the same order, the values of `CCOC(=O)c1cc(/C=C/c2ccnc3ccc(OC)cc23)on1` are over 320, over 116, 1.1 µM (≈ 0.357 µg/mL), 0.4 µM (≈ 0.13 µg/mL) and over 128 µM.
For `CCOC(=O)c1cc(/C=C/c2ccc3ncccc3c2)on1`, the results for the selectivity ratio in series [4] and in series [9] were over 142 and over 13.8, respectively. The MIC amounted to 9.3 µM (≈ 2.74 µg/mL) in series [7] and 0.9 µM (≈ 0.265 µg/mL) in series [15]. For the same molecule, the IC50 in the series with Vero was over 128 µM.
The like results for `CCOC(=O)c1cc(-c2cc(C(F)(F)F)nc3c(C(F)(F)F)cccc23)on1` were, in that order, over 7.8, over 2.7, 48.1 µM (≈ 19.4 µg/mL), 16.5 µM (≈ 6.67 µg/mL) and over 128 µM.
Consider `CCCCC(Oc1cc(C(F)(F)F)nc2c(C(F)(F)F)cccc12)c1cc(C(=O)OCC)no1` (stereo not drawn), for which the selectivity ratio in series [4] worked out at 0.3; in series [9], 3.6. Further, the MIC was found to be 11.9 µM (≈ 5.84 µg/mL) in series [7] and 116 µM (≈ 56.8 µg/mL) in series [15]. In addition, the IC50 in the series on Vero is 42.7 µM.
In the same order, the values of `CCOC(=O)c1cc(/C=C\c2ccc3ncccc3c2)on1` are over 98.4, over 10.3, 12.4 µM (≈ 3.65 µg/mL), 1.3 µM (≈ 0.383 µg/mL) and over 128 µM.
The like results for `OC(c1cc(C(F)(F)F)nc2c(C(F)(F)F)cccc12)C1CCCCN1` (stereo not drawn) [MEFLOQUINE] were, in that order, 0.9, 1.6, 7 µM (≈ 2.65 µg/mL), 13 µM (≈ 4.92 µg/mL) and 11 µM.
On to `CO[C@H]1/C=C/O[C@@]2(C)Oc3c(C)c(O)c4c(O)c(c(/C=N/N5CCN(C)CC5)c(O)c4c3C2=O)NC(=O)/C(C)=C\C=C\[C@H](C)[C@H](O)[C@@H](C)[C@@H](O)[C@@H](C)[C@H](OC(C)=O)[C@@H]1C` [RIFAMPIN], for which the results for the selectivity ratio in [4] and in [9] were 1220 and 61, respectively. Besides, the figures for the MIC in series [7] and in series [15] were 2 µM (≈ 1.65 µg/mL) and 0.1 µM (≈ 0.0823 µg/mL), respectively.
